The record followed here is ChEMBL document CHEMBL1955838, “Asymmetric synthesis and evaluation of a hydroxyphenylamide voltage-gated sodium channel blocker in human prostate cancer xenografts” (Bioorg Med Chem, 2012).

The source made the active and inactive calls. The calls are words filed in the database; no cut-off is given here.

A short description of data set [1]: Cytotoxicity against human CWR22Rv1 cells assessed as cell death at 25 uM after 72 hrs by propidium iodide staining-based FACS analysis. The data set is classed as functional, CWR22R. The gist of the method:
(§1)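 CWR22Rv1 cells seeded at 300,000/well in RPMI 1640 with 10% FBS, 2.5 mM L-glutamine and penicillin-streptomycin at 37 °C, 5% CO2, then switched to serum-free RPMI overnight. Compounds from DMSO stock diluted in serum-free RPMI, applied in triplicate. After treatment, cells trypsinized, fixed in 70% ethanol, RNase-treated (5 μg/mL), stained with propidium iodide (50 μg/mL), DNA content read by flow cytometry.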

The subject of data set [2] is PC-3. Briefly: Antitumor activity against human PC3 cells xenografted in athymic BALB/c nude mouse assessed as reduction in tumor volume at 10 mg/kg, ip qd administered every other day for 24 days. It counts as functional. On the set-up: scale not given: the % may be the effect or the level left. The settings on record: route intraperitoneal. Put shortly: (§2)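 Male athymic nude mice (18–22 g) given 3 × 10^6 PC3 cells subcutaneously in right axillary region; randomized one week later into four groups of 6. Compound from DMSO stock diluted in PEG 400/PBS (1:1), given ip once every other day; vehicle control group. Tumor size by caliper, volume = length × width × height/2. One-way ANOVA or ANOVA on ranks with Tukey/Dunn post hoc; mean ± S.E.M.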

Data set [3] has as its system PC-3. Briefly: Antitumor activity against human PC3 cells xenografted in athymic BALB/c nude mouse assessed as reduction in tumor volume at 10 mg/kg, ip qd administered every other day for 24 days measured on day 15. The data set is classed as functional, organism-based. On the set-up: dose 10 mg/kg. Put shortly:
as §2
In general terms: In xenograft studies the graft and the host belong to different species.

For data set [4], the target named is Sodium channel protein type 2 subunit alpha (Homo sapiens) (UniProt Q99250). Kind of data set: Inhibition of human voltage-gated sodium channel 1.2-mediated current expressed in HEK293 cells at -60 to +10 mV holding poteinitial at 10 uM after 5 mins by patch clamp electrophysiology. The data set is classed as cell-based. Put shortly: (§3)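 Whole-cell patch clamp at 20–22 °C. Pipette solution CsCl/BAPTA/MgATP, pH 7.4; bath NaCl 130 mM, pH 7.4. ≥75% series resistance compensation; cells held at −100 mV for 5 min. Currents evoked by 25 ms steps from −60 to +10 mV every 15 s. Compound from 100 mM DMSO stock, perfused 5 min, then washout. Tonic block taken as peak current with drug versus drug-free.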
Chain of Sodium channel protein type 2 subunit alpha (Homo sapiens) (Q99250 whole entry, looked up, the tested form may be a part): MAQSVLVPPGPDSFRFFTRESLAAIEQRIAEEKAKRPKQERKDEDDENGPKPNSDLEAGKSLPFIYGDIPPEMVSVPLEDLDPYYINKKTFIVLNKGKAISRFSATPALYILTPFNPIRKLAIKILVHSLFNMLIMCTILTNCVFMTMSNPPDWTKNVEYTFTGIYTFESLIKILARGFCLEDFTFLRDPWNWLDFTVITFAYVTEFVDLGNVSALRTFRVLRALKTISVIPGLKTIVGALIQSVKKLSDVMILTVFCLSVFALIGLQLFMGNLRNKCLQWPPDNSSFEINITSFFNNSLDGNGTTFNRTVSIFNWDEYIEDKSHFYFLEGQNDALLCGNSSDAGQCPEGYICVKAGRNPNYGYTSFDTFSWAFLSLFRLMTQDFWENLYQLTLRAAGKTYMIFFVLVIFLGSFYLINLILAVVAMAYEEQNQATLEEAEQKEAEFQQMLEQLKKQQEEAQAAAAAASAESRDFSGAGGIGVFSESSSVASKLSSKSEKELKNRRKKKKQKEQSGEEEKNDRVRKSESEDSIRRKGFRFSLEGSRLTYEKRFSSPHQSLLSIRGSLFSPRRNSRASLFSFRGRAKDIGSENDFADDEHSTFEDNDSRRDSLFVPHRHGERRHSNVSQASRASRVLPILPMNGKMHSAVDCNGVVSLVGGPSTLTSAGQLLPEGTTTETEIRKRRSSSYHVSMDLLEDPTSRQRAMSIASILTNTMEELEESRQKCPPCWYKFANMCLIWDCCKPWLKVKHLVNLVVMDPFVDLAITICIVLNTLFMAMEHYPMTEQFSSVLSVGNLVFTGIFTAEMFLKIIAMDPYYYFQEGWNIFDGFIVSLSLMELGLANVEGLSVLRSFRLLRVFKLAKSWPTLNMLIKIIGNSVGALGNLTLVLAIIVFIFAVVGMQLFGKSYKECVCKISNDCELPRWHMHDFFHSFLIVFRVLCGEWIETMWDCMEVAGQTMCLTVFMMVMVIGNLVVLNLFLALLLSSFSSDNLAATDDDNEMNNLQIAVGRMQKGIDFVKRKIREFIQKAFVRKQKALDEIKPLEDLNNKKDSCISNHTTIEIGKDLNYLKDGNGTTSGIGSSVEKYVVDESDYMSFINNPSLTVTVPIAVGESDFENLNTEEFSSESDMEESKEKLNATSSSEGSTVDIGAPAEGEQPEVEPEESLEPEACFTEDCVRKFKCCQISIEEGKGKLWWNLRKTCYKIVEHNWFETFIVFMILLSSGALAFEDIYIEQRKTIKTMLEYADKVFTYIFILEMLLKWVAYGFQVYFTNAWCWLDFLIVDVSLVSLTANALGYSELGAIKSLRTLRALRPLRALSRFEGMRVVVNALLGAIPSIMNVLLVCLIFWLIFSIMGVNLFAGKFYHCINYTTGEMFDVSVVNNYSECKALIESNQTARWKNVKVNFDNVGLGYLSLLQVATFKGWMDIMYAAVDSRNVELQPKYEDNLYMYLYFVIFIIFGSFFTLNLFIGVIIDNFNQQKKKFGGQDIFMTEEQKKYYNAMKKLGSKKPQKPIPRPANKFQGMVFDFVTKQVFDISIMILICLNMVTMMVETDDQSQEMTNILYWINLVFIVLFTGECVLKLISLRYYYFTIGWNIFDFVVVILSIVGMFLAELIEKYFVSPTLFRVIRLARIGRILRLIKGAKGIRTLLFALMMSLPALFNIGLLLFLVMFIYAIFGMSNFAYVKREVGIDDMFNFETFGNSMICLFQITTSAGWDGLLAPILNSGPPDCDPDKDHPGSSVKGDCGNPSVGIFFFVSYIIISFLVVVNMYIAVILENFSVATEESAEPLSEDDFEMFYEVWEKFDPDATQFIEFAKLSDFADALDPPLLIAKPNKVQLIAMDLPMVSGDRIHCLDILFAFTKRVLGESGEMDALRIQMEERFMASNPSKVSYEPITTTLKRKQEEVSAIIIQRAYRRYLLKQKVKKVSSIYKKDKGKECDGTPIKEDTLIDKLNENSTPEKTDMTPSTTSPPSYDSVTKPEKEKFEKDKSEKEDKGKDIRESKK

Data set [5] shares this target. Briefly: Reversible inhibition of human voltage-gated sodium channel 1.2-mediated current expressed in HEK293 cells at -60 to +10 mV holding poteinitial at 1 to 10 uM after 5 mins measured after drug washout by patch clamp electrophysiology. The data set is classed as cell-based. The gist of the method:
as §3
(Patch clamp records ionic current or voltage across a cell membrane.)

The nature of data set [6]: (§4) Cytotoxicity against human CWR22Rv1 cells assessed as cell death at 25 uM after 24 hrs by propidium iodide staining-based FACS analysis. The data set is classed as functional, CWR22R. The gist of the method: as §1
The target of data set [7] is Sodium channel protein type 2 subunit alpha (Homo sapiens) (UniProt Q99250). Briefly: Inhibition of human voltage-gated sodium channel 1.2-mediated current expressed in HEK293 cells at -60 to +10 mV holding poteinitial at 1 uM after 5 mins by patch clamp electrophysiology. It counts as cell-based. The gist of the method:
as §3

In data set [8] the target is T1, hERG (KCNH2) (Homo sapiens, UniProt Q12809). Kind of data set: Displacement of [35S]MK-0499 from human ERG at 10 uM after >90 mins by scintillation counting. The settings on record: probe [35S]MK-0499. Put shortly:
(§5)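 Binding to membranes from HEK-293 cells stably expressing hERG, with 0.05 nM [35S]MK-499 in NaCl/KCl/HEPES buffer pH 7.4 with Mg2+ and Ca2+, 25 °C for >90 min. Filtered on BSA-presoaked GF/C plates, then scintillation counted. Five-point half-log titration, 0.3–30 μM. Percent inhibition relative to no-competitor control and 1 μM unlabeled MK-499; triplicate.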

Data set [9] concerns the target T1, hERG (KCNH2). Kind of data set: Displacement of [35S]MK-0499 from human ERG at 0.3 uM after >90 mins by scintillation counting. As to conditions: probe [35S]MK-0499. Put shortly: as §5
The target of data set [10] is T1, hERG (KCNH2). Kind of data set: Displacement of [35S]MK-0499 from human ERG at 1 uM after >90 mins by scintillation counting. The settings on record: probe [35S]MK-0499. The gist of the method:
as §5

In data set [11] the target is T1, hERG (KCNH2). Kind of data set: Displacement of [35S]MK-0499 from human ERG at 3 uM after >90 mins by scintillation counting. The settings on record: probe [35S]MK-0499. Put shortly:
as §5
A general note: In a radioligand displacement assay an active substance lowers the binding of a labelled ligand.

In data set [12] the target is T1, hERG (KCNH2). Briefly: Displacement of [35S]MK-0499 from human ERG at 30 uM after >90 mins by scintillation counting. The settings on record: probe [35S]MK-0499. Put shortly: as §5
The test system of data set [13] is CWR22R. The data set is described as §4. It counts as functional. Put shortly:
as §1

Data set [14] deals with Sodium channel protein type 9 subunit alpha (Homo sapiens, UniProt Q15858). Briefly: Inhibition of human voltage-gated sodium channel 1.7 expressed in HEK293 cells assessed as changes in membranre potential after 45 mins by FRET analysis.
Chain of Sodium channel protein type 9 subunit alpha (Q15858 whole entry): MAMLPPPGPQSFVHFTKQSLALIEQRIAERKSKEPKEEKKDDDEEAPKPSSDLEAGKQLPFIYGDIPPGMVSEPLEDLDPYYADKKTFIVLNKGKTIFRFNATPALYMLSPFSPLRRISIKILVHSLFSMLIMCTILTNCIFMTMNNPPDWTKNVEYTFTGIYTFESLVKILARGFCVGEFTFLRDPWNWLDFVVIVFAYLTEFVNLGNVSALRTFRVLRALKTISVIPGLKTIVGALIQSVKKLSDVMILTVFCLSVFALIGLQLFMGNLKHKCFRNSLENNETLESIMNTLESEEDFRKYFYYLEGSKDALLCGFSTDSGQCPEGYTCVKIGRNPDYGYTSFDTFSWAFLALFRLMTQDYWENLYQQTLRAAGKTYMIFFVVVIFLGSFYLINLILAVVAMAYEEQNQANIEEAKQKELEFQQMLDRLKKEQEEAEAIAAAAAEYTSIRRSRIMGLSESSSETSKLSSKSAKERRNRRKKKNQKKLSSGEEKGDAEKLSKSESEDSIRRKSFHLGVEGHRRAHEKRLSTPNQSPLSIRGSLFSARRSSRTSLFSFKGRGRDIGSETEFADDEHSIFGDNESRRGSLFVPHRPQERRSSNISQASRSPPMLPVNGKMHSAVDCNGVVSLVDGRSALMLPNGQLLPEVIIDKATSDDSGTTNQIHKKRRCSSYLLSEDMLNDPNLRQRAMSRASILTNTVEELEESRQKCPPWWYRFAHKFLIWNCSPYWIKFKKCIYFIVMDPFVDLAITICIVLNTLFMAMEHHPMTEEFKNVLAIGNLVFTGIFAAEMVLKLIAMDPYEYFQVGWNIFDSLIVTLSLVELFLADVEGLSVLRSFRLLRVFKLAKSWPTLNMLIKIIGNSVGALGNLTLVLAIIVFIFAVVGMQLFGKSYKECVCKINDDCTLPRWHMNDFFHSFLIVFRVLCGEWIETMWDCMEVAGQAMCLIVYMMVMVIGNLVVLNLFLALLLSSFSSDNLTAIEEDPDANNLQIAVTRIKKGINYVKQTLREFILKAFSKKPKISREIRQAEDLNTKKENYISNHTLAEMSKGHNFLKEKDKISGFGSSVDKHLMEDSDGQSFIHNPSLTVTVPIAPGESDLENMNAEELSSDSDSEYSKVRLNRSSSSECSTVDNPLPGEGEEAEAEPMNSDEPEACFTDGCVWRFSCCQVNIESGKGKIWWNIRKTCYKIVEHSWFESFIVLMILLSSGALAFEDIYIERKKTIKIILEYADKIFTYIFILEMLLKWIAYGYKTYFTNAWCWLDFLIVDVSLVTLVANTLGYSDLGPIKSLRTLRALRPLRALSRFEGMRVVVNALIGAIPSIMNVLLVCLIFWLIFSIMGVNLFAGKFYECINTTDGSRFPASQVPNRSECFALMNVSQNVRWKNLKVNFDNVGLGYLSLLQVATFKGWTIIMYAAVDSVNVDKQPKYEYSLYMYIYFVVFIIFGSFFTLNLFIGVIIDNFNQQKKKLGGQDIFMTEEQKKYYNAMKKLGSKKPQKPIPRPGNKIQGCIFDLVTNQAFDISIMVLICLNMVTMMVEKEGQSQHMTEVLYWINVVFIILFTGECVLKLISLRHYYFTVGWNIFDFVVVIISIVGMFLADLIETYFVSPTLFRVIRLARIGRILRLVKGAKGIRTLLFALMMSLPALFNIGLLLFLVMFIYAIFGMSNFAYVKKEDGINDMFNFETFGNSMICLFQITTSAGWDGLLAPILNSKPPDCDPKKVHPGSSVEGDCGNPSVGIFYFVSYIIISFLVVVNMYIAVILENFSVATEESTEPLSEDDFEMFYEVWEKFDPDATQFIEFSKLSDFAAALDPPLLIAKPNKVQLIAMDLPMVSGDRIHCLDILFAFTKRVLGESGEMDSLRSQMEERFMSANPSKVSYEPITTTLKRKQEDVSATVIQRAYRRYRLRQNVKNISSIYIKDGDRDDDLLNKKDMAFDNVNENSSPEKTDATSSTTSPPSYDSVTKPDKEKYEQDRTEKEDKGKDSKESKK

T1 sequence (Q12809 whole entry): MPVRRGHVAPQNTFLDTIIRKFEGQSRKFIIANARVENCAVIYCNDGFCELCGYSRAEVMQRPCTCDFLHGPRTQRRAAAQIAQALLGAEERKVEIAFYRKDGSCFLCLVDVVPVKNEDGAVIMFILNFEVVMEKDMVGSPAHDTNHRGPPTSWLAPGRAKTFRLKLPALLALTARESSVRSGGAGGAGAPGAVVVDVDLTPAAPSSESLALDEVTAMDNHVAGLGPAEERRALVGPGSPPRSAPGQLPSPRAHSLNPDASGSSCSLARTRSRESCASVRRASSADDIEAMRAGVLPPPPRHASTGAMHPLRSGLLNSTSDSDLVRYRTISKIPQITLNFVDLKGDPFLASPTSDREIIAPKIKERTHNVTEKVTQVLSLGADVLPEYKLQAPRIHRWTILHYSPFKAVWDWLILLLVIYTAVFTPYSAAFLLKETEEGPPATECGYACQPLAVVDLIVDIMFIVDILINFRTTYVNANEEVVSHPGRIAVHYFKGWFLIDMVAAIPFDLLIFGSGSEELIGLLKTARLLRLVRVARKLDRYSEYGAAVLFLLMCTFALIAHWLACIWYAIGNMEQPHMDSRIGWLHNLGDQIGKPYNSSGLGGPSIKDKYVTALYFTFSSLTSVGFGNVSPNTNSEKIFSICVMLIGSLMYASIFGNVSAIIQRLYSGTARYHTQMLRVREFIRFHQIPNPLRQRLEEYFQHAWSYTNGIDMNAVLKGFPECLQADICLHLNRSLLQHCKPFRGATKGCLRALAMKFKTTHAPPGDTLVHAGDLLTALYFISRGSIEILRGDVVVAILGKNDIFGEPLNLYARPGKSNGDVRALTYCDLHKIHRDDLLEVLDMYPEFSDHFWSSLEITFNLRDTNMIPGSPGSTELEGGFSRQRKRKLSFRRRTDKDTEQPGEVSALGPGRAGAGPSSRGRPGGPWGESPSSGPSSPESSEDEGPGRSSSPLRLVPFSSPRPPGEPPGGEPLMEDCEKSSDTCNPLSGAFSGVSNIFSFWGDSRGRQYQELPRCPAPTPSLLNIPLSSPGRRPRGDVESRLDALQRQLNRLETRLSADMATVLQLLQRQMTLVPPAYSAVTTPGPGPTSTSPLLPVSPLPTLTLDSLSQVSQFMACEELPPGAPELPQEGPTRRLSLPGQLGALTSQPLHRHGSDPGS

A word on the inhibition: it is the percentage by which the read-out fell short of the control. Turning to `CCCCCCC[C@](O)(C(N)=O)c1cccc(Cl)c1`, the Activity in data set [1] is on record as 60%; in data set [2], 62%; in [6] it was 25%. For the same compound, the result in data set [3] was Active. The inhibition was found to be 94.3% in data set [4] and 67.4% in [7]. Besides, the inhibition result in data set [5] was “Active”.

For orientation: IC50 means the midpoint of a concentration-inhibition curve. `CCCCCCCC(O)(C(N)=O)c1cccc(Cl)c1` (racemic) gave an inhibition at […], 10 µM in data set [8] of 51%. Also, the results for the Activity in [1] and in data set [2] were 25% and 62%, respectively. The compound also had an inhibition at […], 0.3 µM in data set [9] of 15%. This compound had an inhibition at […], 1 µM in data set [10] of 17%. In data set [11], this compound gave an inhibition at […], 3 µM of 15%. The result in [3] and in [13] was Active. Moreover, the inhibition in data set [4] worked out at 87%; in [7], 31.9%. The inhibition entry in data set [5] was “Active”. In data set [12], this compound displayed an inhibition at […], 30 µM of 78%. For the same compound, the IC50 in data set [14] stood at 1810 nM.

For the compound `CCCCCCC[C@@](O)(C(N)=O)c1cccc(Cl)c1`, the Activity in data set [1] is 40%; in data set [2] it was 62%. The result in [3] and in data set [13] was Active. The inhibition in data set [4] worked out at 91.5%; in [7], 34.9%. Besides, the inhibition entry in [5] was “Active”.
